Reference: paper PMC8112392 (Science signaling, 2021)

molecular target: Tlp10^LBD N120A (Campylobacter jejuni, UniProt Q0PCA6, N120A); experiment: biochemical; format: binding, C. jejuni; conditions: not given

| Compound | Kd [µM] |
| --- | --- |
| CC(=O)N[C@H]1[C@H]([C@H](O)[C@H](O)CO)OC(O)(C(=O)O)C[C@@H]1O (some centres unmarked) [sialic acid] | 37.1 ± 6 |
| Cc1ncc(C[n+]2csc(CCO)c2C)c(N)n1 [thiamine] | 58.3 ± 9 |

same assay, conditions: read-out: KD Tlp10^LBD N120A; SPR, mean ± s.d., n = 3

| Compound | Kd [µM] |
| --- | --- |
| O=C(O)CCC(=O)C(=O)O [α-ketoglutarate] | 580 ± 43 |
| fumarate | 317 ± 34 |
| rhamnose | 17.9 ± 3.7 |

tested on: C. jejuni 11168-O; experiment: Biofilm assay; format: cell-based; conditions: wild-type C. jejuni 11168-O, 10 mM galactose

| Compound | reduction of biofilm formation compared to untreated cells |
| --- | --- |
| O=C[C@H](O)[C@@H](O)[C@@H](O)[C@H](O)CO [galactose] | up to 46% |

same assay, conditions: Δtlp10^LBD mutant, 10 mM galactose

| Compound | change in biofilm formation |
| --- | --- |
| O=C[C@H](O)[C@@H](O)[C@@H](O)[C@H](O)CO [galactose] | no significant change |

molecular target: Tlp10^LBD N115A (Campylobacter jejuni, UniProt Q0PCA6, N115A); experiment: biochemical; format: binding, C. jejuni; conditions: not given

| Compound | Kd [µM] |
| --- | --- |
| CC(=O)N[C@H]1[C@H]([C@H](O)[C@H](O)CO)OC(O)(C(=O)O)C[C@@H]1O (some centres unmarked) [sialic acid] | 34.9 ± 13 |
| Cc1ncc(C[n+]2csc(CCO)c2C)c(N)n1 [thiamine] | 49.2 ± 10 |

same assay, conditions: read-out: KD Tlp10^LBD N115A; SPR, mean ± s.d., n = 3

| Compound | Kd [µM] |
| --- | --- |
| O=C(O)CCC(=O)C(=O)O [α-ketoglutarate] | 630 ± 27 |
| fumarate | 242 ± 30 |
| rhamnose | 18.2 ± 1.9 |

molecular target: T1, Tlp10^LBD wild type (Campylobacter jejuni, UniProt Q0PCA6); experiment: biochemical; format: binding; conditions: KD Tlp10^LBD Wild-type, SPR, Table 2, mean ± s.d., n = 3

| Compound | Kd [µM] |
| --- | --- |
| CC(=O)N[C@H]1[C@H]([C@H](O)[C@H](O)CO)OC(O)(C(=O)O)C[C@@H]1O (some centres unmarked) [sialic acid] | 29.3 ± 6.9 |
| Cc1ncc(C[n+]2csc(CCO)c2C)c(N)n1 [thiamine] | 59.4 ± 13 |

same assay, conditions: KD, SPR, wild-type Tlp10^LBD, mean ± SD, n = 3

| Compound | Kd [µM] |
| --- | --- |
| CC(=O)N[C@H]1[C@H]([C@H](O)[C@H](O)CO)OC(O)(C(=O)O)C[C@@H]1O (some centres unmarked) [sialic acid] | 29.3 ± 6.9 |
| Cc1ncc(C[n+]2csc(CCO)c2C)c(N)n1 [thiamine] | 59.4 ± 13 |

same assay, conditions: SPR, wild-type Tlp10^LBD, mean ± SD, n = 3

| Compound | Kd [µM] |
| --- | --- |
| O=C(O)CCC(=O)C(=O)O [α-ketoglutarate] | 403 ± 13 |
| fumarate | 282 ± 68 |

same assay, conditions: binding to Tlp10^LBD by SPR

| Compound | SPR |
| --- | --- |
| O=C[C@H](O)[C@@H](O)[C@@H](O)[C@H](O)CO [galactose] | + |
| CC(=O)N[C@H]1[C@H]([C@H](O)[C@H](O)CO)OC(O)(C(=O)O)C[C@@H]1O (some centres unmarked) [sialic acid] | + |
| Cc1ncc(C[n+]2csc(CCO)c2C)c(N)n1 [thiamine] | + |
| O=C(O)CCC(=O)C(=O)O [α-ketoglutarate] | + |
| fumarate | + |
| rhamnose | + |

same assay, conditions: read-out: KD Tlp10^LBD Wild-type; SPR, Table 2, mean ± s.d., n = 3

| Compound | Kd [µM] |
| --- | --- |
| O=C(O)CCC(=O)C(=O)O [α-ketoglutarate] | 403 ± 13 |
| fumarate | 282 ± 68 |
| rhamnose | 11.1 ± 2 |

molecular target: Tlp10^LBD Y70A (Campylobacter jejuni, UniProt Q0PCA6, Y70A); experiment: biochemical; format: binding, C. jejuni; conditions: not given

| Compound | Kd [µM] |
| --- | --- |
| CC(=O)N[C@H]1[C@H]([C@H](O)[C@H](O)CO)OC(O)(C(=O)O)C[C@@H]1O (some centres unmarked) [sialic acid] | 24.1 ± 7 |
| Cc1ncc(C[n+]2csc(CCO)c2C)c(N)n1 [thiamine] | 62 ± 17 |

same assay, conditions: read-out: KD Tlp10^LBD Y70A; SPR, mean ± s.d., n = 3

| Compound | Kd [µM] |
| --- | --- |
| O=C(O)CCC(=O)C(=O)O [α-ketoglutarate] | 385 ± 40 |
| fumarate | 185 ± 25 |
| rhamnose | 8.2 ± 3 |

tested on: C. jejuni 11168-O; experiment: μ-Slide chemotaxis cell enumeration assay; format: cell-based; conditions: 10 mM chemoeffector
Procedure, shortened: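 Wild-type, Δtlp10LBD and complemented strains are harvested from MHA plates into PBS, adjusted to OD600 1 and mixed 1:1 (vol:vol) with 1% LMT. The opposite μ-Slide reservoir holds chemoeffector (final 10 mM) in LMT (final 0.35%). Slides are incubated 3 h at 42°C, microaerobic. Cells in the chemoeffector reservoir are enumerated by viable count. Three biological repeats are run, each in triplicate.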

| Compound | Tlp10-mediated chemotactic response type | migration of Δtlp10^LBD cells toward ligand compared with wild-type |
| --- | --- | --- |
| O=C[C@H](O)[C@@H](O)[C@@H](O)[C@H](O)CO [galactose] | repellent response | increased |
| CC(=O)N[C@H]1[C@H]([C@H](O)[C@H](O)CO)OC(O)(C(=O)O)C[C@@H]1O (some centres unmarked) [sialic acid] |  | No significant differences |
| rhamnose |  | No significant differences |

molecular target: T1, Tlp10^LBD wild type; experiment: not given; format: binding; conditions: competition SPR, compounds at 10x KD

| Compound | ligand-binding site on Tlp10^LBD |
| --- | --- |
| O=C[C@H](O)[C@@H](O)[C@@H](O)[C@H](O)CO [galactose] | site B |
| CC(=O)N[C@H]1[C@H]([C@H](O)[C@H](O)CO)OC(O)(C(=O)O)C[C@@H]1O (some centres unmarked) [sialic acid] | site B |
| Cc1ncc(C[n+]2csc(CCO)c2C)c(N)n1 [thiamine] | both site A and site B with a preference for site B |
| O=C(O)CCC(=O)C(=O)O [α-ketoglutarate] | site A |
| fumarate | site A |
| rhamnose | site B |

molecular target: Tlp10^LBD H193A (Campylobacter jejuni, UniProt Q0PCA6, H193A); experiment: biochemical; format: binding, C. jejuni; conditions: not given

| Compound | Kd [µM] |
| --- | --- |
| CC(=O)N[C@H]1[C@H]([C@H](O)[C@H](O)CO)OC(O)(C(=O)O)C[C@@H]1O (some centres unmarked) [sialic acid] | 20.4 ± 9 |
| Cc1ncc(C[n+]2csc(CCO)c2C)c(N)n1 [thiamine] | 50.6 ± 6 |

same assay, conditions: read-out: KD Tlp10^LBD H193A; SPR, mean ± s.d., n = 3

| Compound | Kd [µM] |
| --- | --- |
| O=C(O)CCC(=O)C(=O)O [α-ketoglutarate] | 370 ± 63 |
| fumarate | 213 ± 59 |
| rhamnose | 9.8 ± 0.95 |

tested on: Tlp10^LBD; experiment: Glycan and small molecule array binding of purified Tlp10 LBD; design: species or system C. jejuni; conditions: binding to Tlp10^LBD on glycan / small molecule array

| Compound | array |
| --- | --- |
| O=C[C@H](O)[C@@H](O)[C@@H](O)[C@H](O)CO [galactose] | + |
| CC(=O)N[C@H]1[C@H]([C@H](O)[C@H](O)CO)OC(O)(C(=O)O)C[C@@H]1O (some centres unmarked) [sialic acid] | + |
| Cc1ncc(C[n+]2csc(CCO)c2C)c(N)n1 [thiamine] | + |
| fumarate | + |
| rhamnose | + |

same assay, conditions: glycan array

| Compound | interaction of Tlp10^LBD with complex glycans |
| --- | --- |
| CC(=O)N[C@@H](C=O)[C@@H](O[C@@H]1O[C@H](CO)[C@H](O)[C@H](O)[C@H]1O)[C@H](O[C@@H]1O[C@@H](C)[C@@H](O)[C@@H](O)[C@@H]1O)[C@H](O)CO [Lewis^a antigen] | interacted |
| Fucα1–2Galβ1–3GalNAcβ1–4(Neu5Acα2–3) Galβ1–4Glc [human ganglioside GM1] | interacted |

tested on: C. jejuni 11168-O adherence to Caco-2, HCT116 and HCT116MUC1 cells; experiment: Adherence of C. jejuni to cultured human cells with glycan competition; format: cell-based; conditions: 11168-O wild-type and Δtlp10^LBDc strains, 5 mM glycan

| Compound | effect on adherence to all cell lines tested |
| --- | --- |
| O=C[C@H](O)[C@@H](O)[C@@H](O)[C@H](O)CO [galactose] | suppressed the adherence |

tested on: C. jejuni 11168-O; experiment: not given; format: cell-based; conditions: nutrient-depleted chemotaxis assay, 2 mM ligand

| Compound | Tlp10-mediated chemotactic response type | migration of Δtlp10^LBD strain towards ligand compared to wild-type |
| --- | --- | --- |
| O=C[C@H](O)[C@@H](O)[C@@H](O)[C@H](O)CO [galactose] | repellent | One-log increase in migration |
| Cc1ncc(C[n+]2csc(CCO)c2C)c(N)n1 [thiamine] | repellent response | increase in migration |
| O=C(O)CCC(=O)C(=O)O [α-ketoglutarate] |  | not significantly affected |
| fumarate | attractants |  |
| rhamnose |  | not significantly affected |
